Data reported in ChEMBL document CHEMBL3603824, “Evaluation of spiropiperidine hydantoins as a novel class of antimalarial agents” (Bioorg Med Chem, 2015).
Active and inactive are the calls of the source. No cut-off for these calls is given here.

Columns and labels:
[1] = tested on: Plasmodium falciparum; experiment: Antimalarial activity against chloroquine-sensitive Plasmodium falciparum 3D7 infected in human erythrocytes assessed as inhibition of parasite growth after 72 hrs by SYBR Green I method; assay type: functional, organism-based; conditions: 3D7, 72 h
Procedure, shortened: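 P. falciparum 3D7 grown in human erythrocytes (2% hematocrit) in RPMI1640 with Hepes, hypoxanthine, glucose, bicarbonate and Albumax I under 5% CO2/5% O2/90% N2. 10 mM DMSO stocks, 3-fold serial dilutions. Quadruplicate wells at 0.5% parasitemia, 0.1% DMSO final, 72 h at 37 °C. SYBR Green I lysis buffer added, 1 h dark, fluorescence 497/520. IC50 by four-parameter logistic fit.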

[2] = tested on: HepG2; experiment: Cytotoxicity against human HepG2 cells assessed as inhibition of cell viability after 72 hrs by PrestoBlue Cell Viability Reagent based assay; conditions: HepG2, 72 h
Procedure, shortened: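 HepG2 kept in DMEM with 10% FBS and L-glutamine on poly-D-lysine at 37 °C, 5% CO2. Seeded 10,000 cells/well, allowed to adhere at least 4 h, then exposed to compound for 72 h. PrestoBlue added for 30 min at 37 °C, fluorescence Ex 560/Em 590 nm. IC50 by nonlinear regression.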

[3] = Selectivity index, ratio of IC50 for human HepG2 cells to IC50 for chloroquine-sensitive Plasmodium falciparum 3D7 infected in human erythrocytes; assay type: toxicity, cell-based; conditions: read-out: Ratio IC50
[4] = molecular target: Beta-secretase 1 (Homo sapiens) (UniProt P56817); experiment: Inhibition of human recombinant BACE1 using Mca-SEVNLDAEFRK(Dnp)RR-NH2 as substrate up to 10 uM by FRET assay
Procedure, shortened: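 Recombinant human BACE1 at 20 ng/µl, activated 15 min at RT in 100 mM sodium acetate pH 4.0. FRET substrate added at 20 uM final. Run 60 min at RT, time-resolved fluorescence Ex/Em 360/460 nm. IC50 by nonlinear regression.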

[5] = molecular target: Cathepsin D (Homo sapiens) (UniProt P07339); experiment: Inhibition of human recombinant cathepsin D using Mca-PLGL-Dpa-AR-NH2 as substrate up to 10 uM by FRET assay
Procedure, shortened: (§1)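 Recombinant human cathepsin D at 20 ng/µl and cathepsin E at 1 ng/µl, each activated 30 min at RT in 0.1 M NaOAc, 0.2 M NaCl, pH 3.5. FRET substrate added at 20 uM final. Run 60 min at RT, time-resolved fluorescence Ex/Em 360/460 nm. IC50 by nonlinear regression.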

[6] = molecular target: T1, Cathepsin E (Homo sapiens) (UniProt P14091); experiment: Inhibition of human recombinant cathepsin E using Mca-PLGL-Dpa-AR-NH2 as substrate up to 10 uM by FRET assay; procedure, shortened: as §1
T1 sequence (whole entry): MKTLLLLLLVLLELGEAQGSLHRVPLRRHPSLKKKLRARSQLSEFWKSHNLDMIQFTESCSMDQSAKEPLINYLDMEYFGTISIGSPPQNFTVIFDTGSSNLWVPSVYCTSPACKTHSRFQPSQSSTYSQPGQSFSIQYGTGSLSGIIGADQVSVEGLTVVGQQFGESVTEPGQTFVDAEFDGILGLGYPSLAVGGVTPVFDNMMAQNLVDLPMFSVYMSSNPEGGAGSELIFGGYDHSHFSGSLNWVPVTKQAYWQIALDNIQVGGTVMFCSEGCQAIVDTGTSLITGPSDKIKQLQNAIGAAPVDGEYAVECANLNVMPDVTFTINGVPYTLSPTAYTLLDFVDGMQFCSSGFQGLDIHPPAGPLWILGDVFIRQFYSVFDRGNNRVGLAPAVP

[7] = tested on: Plasmodium; experiment: Inhibition of Plasmodium plamepsin 2 using EDANS-CO-CH2-CH2-CO-ALERMFLSFP-Dap(DABCYL)OH as substrate up to 10 uM after 60 mins by fluorescence assay
Procedure, shortened: (§2)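 Recombinant PM-2 or PM-4, purified and activated at 0.3 mg/ml in pH 4.5 citrate, 0.1% Tween-20, 50 mM DTT for 40 min at RT. Then diluted in 50 mM sodium acetate pH 4.7, 0.01% Tween-20. Serially diluted compounds added, followed by peptide substrate at 20 μM final. Run 60 min at RT, fluorescence Ex/Em 360/535 nm. IC50 derived from the curve.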

[8] = tested on: Plasmodium; experiment: Inhibition of Plasmodium plamepsin 4 using EDANS-CO-CH2-CH2-CO-ALERMFLSFP-Dap(DABCYL)OH as substrate up to 10 uM after 60 mins by fluorescence assay; procedure, shortened: as §2
[9] = tested on: Plasmodium falciparum; experiment: Antimalarial activity against multidrug-resistant Plasmodium falciparum Dd2 infected in human erythrocytes assessed as inhibition of parasite growth after 72 hrs by SYBR Green I method; assay type: functional, organism-based; conditions: Dd2, 72 h
Procedure, shortened: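 SYBR Green I growth assay in human erythrocytes. DMSO stocks (10 mM), 3-fold serial dilutions, then diluted 500-fold into medium and added in quadruplicate. Final conditions: 2% hematocrit, 0.5% parasitemia, 0.1% DMSO. Incubated 72 h at 37 °C. Lysis buffer with SYBR Green I added, 1 h at room temperature in the dark. Fluorescence read at 497/520 nm. IC50 from four-parameter logistic nonlinear regression.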

[10] = tested on: Liver; experiment: Half-life in mouse liver microsomes at 1 uM by LC-MS/MS analysis; assay type: ADME
Procedure, shortened: (§3)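 Compound at 1 μM with liver microsomes (mouse, rat or human), 1.2 mM NADPH, 3.3 mM MgCl2, 100 mM potassium phosphate pH 7.4, at 37 °C. Aliquots taken at 0, 5, 10, 20 and 30 min and quenched in ice-cold acetonitrile with internal standard. Centrifuged supernatant run by LC-MS/MS. Half-life from analyte/internal standard peak-area ratios.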

[11] = tested on: Liver microsome; experiment: Half-life in rat liver microsomes at 1 uM by LC-MS/MS analysis; assay type: ADME; procedure, shortened: as §3
[12] = tested on: Liver microsome; experiment: Half-life in human liver microsomes at 1 uM by LC-MS/MS analysis; assay type: ADME; procedure, shortened: as §3
[13] = Half-life in Sprague-Dawley rat at 1 mg/kg, iv and 5 mg/kg, po by LC-MS analysis; assay type: ADME, organism-based; conditions: in vivo
[14] = tested on: Rattus norvegicus; experiment: Volume of distribution in Sprague-Dawley rat at 1 mg/kg, iv and 5 mg/kg, po by LC-MS analysis; assay type: ADME, organism-based; conditions: in vivo
[15] = tested on: Rattus norvegicus; experiment: Oral bioavailability in Sprague-Dawley rat at 5 mg/kg by LC-MS analysis; assay type: ADME, organism-based; conditions: in vivo

Chain of Beta-secretase 1 (Homo sapiens) (P56817 whole entry): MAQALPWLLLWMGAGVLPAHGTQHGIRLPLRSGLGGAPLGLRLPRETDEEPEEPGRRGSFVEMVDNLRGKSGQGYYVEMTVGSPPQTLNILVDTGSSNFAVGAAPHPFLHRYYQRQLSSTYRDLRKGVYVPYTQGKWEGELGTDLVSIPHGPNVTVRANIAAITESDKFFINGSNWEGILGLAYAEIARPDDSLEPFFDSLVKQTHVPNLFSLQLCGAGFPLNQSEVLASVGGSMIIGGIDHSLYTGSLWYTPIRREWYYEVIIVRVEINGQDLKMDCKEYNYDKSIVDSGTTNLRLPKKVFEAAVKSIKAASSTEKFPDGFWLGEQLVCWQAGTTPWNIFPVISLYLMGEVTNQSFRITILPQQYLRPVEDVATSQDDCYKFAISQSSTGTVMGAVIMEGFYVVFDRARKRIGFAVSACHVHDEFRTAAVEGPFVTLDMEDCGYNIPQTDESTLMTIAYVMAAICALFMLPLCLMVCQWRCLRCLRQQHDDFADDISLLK
Chain of Cathepsin D (Homo sapiens) (P07339 65-162 limits assumed): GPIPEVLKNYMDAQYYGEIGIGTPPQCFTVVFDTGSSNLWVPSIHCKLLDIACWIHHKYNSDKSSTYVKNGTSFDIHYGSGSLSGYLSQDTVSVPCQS
Chain of Cathepsin D (Homo sapiens) (P07339 169-412 limits assumed): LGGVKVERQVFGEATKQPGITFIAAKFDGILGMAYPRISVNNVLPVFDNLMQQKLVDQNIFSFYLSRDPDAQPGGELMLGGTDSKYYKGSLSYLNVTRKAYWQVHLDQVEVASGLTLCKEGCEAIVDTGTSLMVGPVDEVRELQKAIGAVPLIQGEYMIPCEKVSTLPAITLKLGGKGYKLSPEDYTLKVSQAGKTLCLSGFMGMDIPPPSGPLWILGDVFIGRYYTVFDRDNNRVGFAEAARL

## CC(C)CCN1C(=O)N(C(C)C)C(=O)C12CCN(Cc1cc(Cl)ccc1O)CC2
[1]
  IC50: 110 nM

## CCN1C(=O)N(CCC(C)C)C2(CCN(Cc3cccc4cc[nH]c34)CC2)C1=O
[1]
  IC50: 3400 nM

## CCN1C(=O)N(CCC(C)C)C2(CCN(Cc3ccc(Cl)cc3O)CC2)C1=O
[1]
  IC50: 2100 nM
[2]
  IC50: > 50000 nM

## CCN1C(=O)N(CCC(C)C)C2(CCN(Cc3cc(Br)ccc3O)CC2)C1=O
[1]
  IC50: 210 nM

## CC(C)CCN1C(=O)N(CCCc2ccncc2)C(=O)C12CCN(Cc1cc(Cl)ccc1O)CC2
[1]
  IC50: 610 nM

## CCN1C(=O)N(Cc2ccc(OC)cc2)C2(CCN(Cc3cc(Cl)ccc3O)CC2)C1=O
[1]
  IC50: 560 nM

## CCN1C(=O)N(CCC(C)C)C2(CCN(Cc3cccc(OC)c3)CC2)C1=O
[1]
  IC50: 16000 nM

## CCN1C(=O)N(CCC(C)C)C2(CCN(Cc3cccc(Cl)c3O)CC2)C1=O
[1]
  IC50: 1100 nM

## CCN1C(=O)N(CCC(C)C)C2(CCN(Cc3c(O)cccc3Cl)CC2)C1=O
[1]
  IC50: 410 nM

## CCN1C(=O)N(CCC(C)C)C2(CCN(Cc3cc(Cl)c(Cl)cc3O)CC2)C1=O
[1]
  IC50: 90 nM
[2]
  IC50: > 50000 nM
[3]
  selectivity ratio: > 500
[4]
  inhibition: inactive
[5]
  inhibition: inactive
[6]
  inhibition: inactive
[7]
  inhibition: inactive
[8]
  inhibition: inactive

## CCN1C(=O)N(CCC(C)C)C2(CCN(Cc3cc(C)ccc3O)CC2)C1=O
[1]
  IC50: 880 nM

## CCN1C(=O)N(CCC(C)C)C2(CCN(Cc3ccc(O)c(Cl)c3)CC2)C1=O
[1]
  IC50: 2600 nM

## CCN1C(=O)N(CCC(C)C)C2(CCN(Cc3cccc(Cl)c3)CC2)C1=O
[1]
  IC50: 14000 nM

## CCN1C(=O)N(CC)C2(CCN(Cc3cc(Cl)ccc3O)CC2)C1=O
[1]
  IC50: 6700 nM

## CCN1C(=O)N(c2ccccc2)C2(CCN(Cc3cc(Cl)ccc3O)CC2)C1=O
[1]
  IC50: 3600 nM

## CCN1C(=O)N(CCC(C)C)C2(CCN(C(=O)c3ccccn3)CC2)C1=O
[1]
  IC50: > 10000 nM

## CCN1C(=O)N(CCC(C)C)C2(CCN(Cc3cc(Cl)ccc3O)CC2)C1=O
[1]
  IC50: 220 nM
[2]
  IC50: 37000 nM
[3]
  selectivity ratio: > 100
[4]
  inhibition: inactive
[5]
  inhibition: inactive
[6]
  inhibition: inactive
[7]
  inhibition: inactive
[8]
  inhibition: inactive
[9]
  IC50: 220 nM
[10]
  t1/2: 4 min
[11]
  t1/2: 3 min
[12]
  t1/2: 9 min
[13]
  half-life: 16.8 min
[14]
  Vd: 3.7 L/kg
[15]
  F: 10%

## CCN1C(=O)N(CCC(C)C)C2(CCNCC2)C1=O
[1]
  IC50: > 10000 nM

## CCN1C(=O)N(Cc2ccccc2)C2(CCN(Cc3cc(Cl)ccc3O)CC2)C1=O
[1]
  IC50: 560 nM

## CCN1C(=O)N(CCC(C)C)C2(CCN(Cc3ccccc3O)CC2)C1=O
[1]
  IC50: 1100 nM

## CCN1C(=O)NC2(CCN(Cc3cc(Cl)ccc3O)CC2)C1=O
[1]
  IC50: > 10000 nM

## CCN1C(=O)N(CCC(C)C)C2(CCN(Cc3ccc(OC)cc3O)CC2)C1=O
[1]
  IC50: 940 nM

## CCN1C(=O)N(CCC(C)C)C2(CCN(Cc3cc(-c4ccccc4)ccc3O)CC2)C1=O
[1]
  IC50: 290 nM
[2]
  IC50: > 50000 nM

## CCN1C(=O)N(CCC(C)C)C2(CCN(Cc3cc(O)cc(Cl)c3)CC2)C1=O
[1]
  IC50: 760 nM

## CCN1C(=O)N(CCC(C)C)C2(CCN(Cc3cccc4cccnc34)CC2)C1=O
[1]
  IC50: > 10000 nM

## CCN1C(=O)N(Cc2ccc(C#N)cc2)C2(CCN(Cc3cc(Cl)ccc3O)CC2)C1=O
[1]
  IC50: 1500 nM

## CCN1C(=O)N(CCC(C)C)C2(CCN(Cc3cccnc3N)CC2)C1=O
[1]
  IC50: > 10000 nM

## CC(C)CCN1C(=O)N(Cc2cccnc2)C(=O)C12CCN(Cc1cc(Cl)ccc1O)CC2
[1]
  IC50: 840 nM

## CCN1C(=O)N(C2CCCC2)C2(CCN(Cc3cc(Cl)ccc3O)CC2)C1=O
[1]
  IC50: 430 nM

## CCN1C(=O)N(CCC(C)C)C2(CCN(Cc3ccc(OC)cc3OC)CC2)C1=O
[1]
  IC50: 7600 nM

## CCN1C(=O)N(CCC(C)C)C2(CCN(Cc3ccccn3)CC2)C1=O
[1]
  IC50: > 10000 nM

## CCN1C(=O)N(CCC(C)C)C2(CCN(CCCO)CC2)C1=O
[1]
  IC50: > 10000 nM

## CC(C)CCN1C(=O)NC(=O)C12CCN(Cc1cc(Cl)ccc1O)CC2
[1]
  IC50: > 10000 nM

## CCN1C(=O)N(CCC(C)C)C2(CCN(Cc3cccc(OC)c3O)CC2)C1=O
[1]
  IC50: 6000 nM

## CCN1C(=O)N(CCC(C)C)C2(CCN(Cc3c(O)ccc(Cl)c3Cl)CC2)C1=O
[1]
  IC50: 280 nM

## CCN1C(=O)N(Cc2ccc(C(F)(F)F)cc2)C2(CCN(Cc3cc(Cl)ccc3O)CC2)C1=O
[1]
  IC50: 230 nM

## CCN1C(=O)N(CCC(C)C)C2(CCN(Cc3cc(OC)ccc3O)CC2)C1=O
[1]
  IC50: 560 nM

## CCN1C(=O)N(CCC(C)C)C2(CCN(C(=O)c3cc(Cl)ccc3O)CC2)C1=O
[1]
  IC50: > 10000 nM

## CCN1C(=O)N(CCC(C)C)C2(CCN(Cc3cc(Cl)cc(Cl)c3O)CC2)C1=O
[1]
  IC50: 460 nM

## CCN1C(=O)N(CCC(C)C)C2(CCN(Cc3cc(Cl)cnc3N)CC2)C1=O
[1]
  IC50: > 10000 nM

## CCN1C(=O)N(CCC(C)C)C2(CCN(Cc3cc(F)ccc3O)CC2)C1=O
[1]
  IC50: 1400 nM

## CCN1C(=O)N(CCc2ccccc2)C2(CCN(Cc3cc(Cl)ccc3O)CC2)C1=O
[1]
  IC50: 290 nM
